Columns and labels:
Type in all cases: functional
[1] = system: Rattus norvegicus; test: Antiinflammatory activity in Wistar albino rat assessed as inhibition of carrageenan-induced paw edema at 50 mg/kg, po administered 30 mins prior to carrageenan challenge measured after 1 hr by plethysmometric analysis relative to control
Outline: (§1)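 Male Wistar albino rats, 200-250 g, housed under standard light and temperature, fasted from 12 h before and through the experiment; groups of five. Oral dosing 30 min before 0.1 ml of 1% carrageenan in 0.9% saline was injected into the left hind paw plantar region. Controls received Tween 80 only. Paw volume was read by plethysmometer at 0 h and at 1-4 h. Inhibition (%) = (Vc − Vt)/Vc × 100; mean ± SEM.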

[2] = system: Rattus norvegicus; test: Antiinflammatory activity in Wistar albino rat assessed as inhibition of carrageenan-induced paw edema at 50 mg/kg, po administered 30 mins prior to carrageenan challenge measured after 2 hrs by plethysmometric analysis relative to control; outline: as §1
[3] = system: Rattus norvegicus; test: Antiinflammatory activity in Wistar albino rat assessed as inhibition of carrageenan-induced paw edema at 50 mg/kg, po administered 30 mins prior to carrageenan challenge measured after 3 hrs by plethysmometric analysis relative to control; outline: as §1
[4] = system: Rattus norvegicus; test: Antiinflammatory activity in Wistar albino rat assessed as inhibition of carrageenan-induced paw edema at 50 mg/kg, po administered 30 mins prior to carrageenan challenge measured after 4 hrs by plethysmometric analysis relative to control; outline: as §1
[5] = system: Rattus norvegicus; test: Antiinflammatory activity in Wistar albino rat assessed as inhibition of carrageenan-induced paw edema at 10 mg/kg, po administered 30 mins prior to carrageenan challenge measured after 1 hr by plethysmometric analysis relative to control; outline: as §1
[6] = system: Rattus norvegicus; test: Antiinflammatory activity in Wistar albino rat assessed as inhibition of carrageenan-induced paw edema at 10 mg/kg, po administered 30 mins prior to carrageenan challenge measured after 2 hrs by plethysmometric analysis relative to control
Outline: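 Male Wistar albino rats, 200-250 g, fasted 12 hr before and during the test; groups of five. Oral dosing 30 min before sub-plantar injection of 0.1 ml carrageenan (1% in 0.9% saline) into left hind paw; controls got tween 80. Paw volume read by plethysmometer at 0 hr and 1-4 hr; % inhibition = (Vc−Vt)/Vc×100 against control; mean ± SEM.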

[7] = system: Rattus norvegicus; test: Antiinflammatory activity in Wistar albino rat assessed as inhibition of carrageenan-induced paw edema at 10 mg/kg, po administered 30 mins prior to carrageenan challenge measured after 3 hrs by plethysmometric analysis relative to control; outline: as §1
[8] = system: Rattus norvegicus; test: Antiinflammatory activity in Wistar albino rat assessed as inhibition of carrageenan-induced paw edema at 10 mg/kg, po administered 30 mins prior to carrageenan challenge measured after 4 hrs by plethysmometric analysis relative to control; outline: as §1

Row | Structure (SMILES) | inhibition in vivo at 50 mg/kg [1] [%] | inhibition in vivo at 50 mg/kg [2] [%] | inhibition in vivo at 50 mg/kg [3] [%] | inhibition in vivo at 50 mg/kg [4] [%] | inhibition in vivo at 10 mg/kg [5] [%] | inhibition in vivo at 10 mg/kg [6] [%] | inhibition in vivo at 10 mg/kg [7] [%] | inhibition in vivo at 10 mg/kg [8] [%]
1 | Cc1ccc(-c2cc3nc(-c4ccc(Br)cc4)cc(N)n3n2)cc1 | 71.2 | 56.2 | 56.1 | 66.7 | – | – | – | –
2 | Nc1cc(-c2ccc(Br)cc2)nc2cc(-c3ccccc3)nn12 | 65.4 | 63.8 | 56.1 | 66.7 | – | – | – | –
3 | COc1ccc2c(c1)c(CC(=O)O)c(C)n2C(=O)c1ccc(Cl)cc1 [INDOMETHACIN] | – | – | – | – | 73.1 | 80 | 82.9 | 84.5
4 | Cc1ccc(-c2cc(N)n3nc(-c4ccc(Cl)cc4)cc3n2)cc1 | 57.7 | 75 | 69.5 | 81 | – | – | – | –
5 | Cc1ccc(-c2cc3nc(-c4ccc(F)cc4)cc(N)n3n2)cc1 | 28.8 | 65 | 26.8 | 64.3 | – | – | – | –
6 | Nc1cc(-c2ccc(Cl)cc2)nc2cc(-c3ccccc3)nn12 | 21.1 | 13.8 | 28 | 51.2 | – | – | – | –
7 | Cc1ccc(-c2cc3nc(-c4ccc(Cl)cc4)cc(N)n3n2)cc1 | 59.6 | 67.5 | 64.6 | 67.8 | – | – | – | –
8 | Nc1cc(-c2ccc(Cl)cc2)nc2cc(-c3ccc(Br)cc3)nn12 | 13.5 | 72.5 | 56.1 | 65.5 | – | – | – | –
9 | Cc1ccc(-c2cc(N)n3nc(-c4ccccc4)cc3n2)cc1 | 28.8 | 37.5 | 31.7 | 54.8 | – | – | – | –
10 | Cc1ccc(-c2cc3nc(-c4ccccc4)cc(N)n3n2)cc1 | 26.9 | 17.5 | 34.1 | 34.5 | – | – | – | –
11 | Nc1cc(-c2ccc(Br)cc2)nc2cc(-c3ccc(Cl)cc3)nn12 | 59.6 | 60 | 70.7 | 76.2 | – | – | – | –
12 | Cc1ccc(-c2cc(N)n3nc(-c4ccc(Br)cc4)cc3n2)cc1 | 67.3 | 76.2 | 73.2 | 64.3 | – | – | – | –

Reference: ChEMBL document CHEMBL3608241, “Molecular docking design and one-pot expeditious synthesis of novel 2,5-diarylpyrazolo[1,5-a]pyrimidin-7-amines as anti-inflammatory agents” (2015)
